Results reported in PMC10693930 (Biochemistry, 2023).
Positions count from the first letter of the chain named. In names and notes the source's numbering stands.

How the values were obtained:
PC = details: cited from earlier work
K46A SaPC [1] = biological target: T1, K46A SaPC (Staphylococcus aureus, UniProt A0A0H3JRU9, K46A); assay: Pyruvate carboxylation assay; assay type: biochemical; details: K46A SaPC; for ratio (Ka CoA / Ka acetyl-CoA): discrimination of acetyl-CoA over CoA
E418A SaPC [2] = biological target: T2, E418A SaPC (Staphylococcus aureus, UniProt A0A0H3JRU9, E418A); assay: Pyruvate carboxylation assay; assay type: biochemical
E418A SaPC [3] = biological target: T2, E418A SaPC; assay: ADP phosphorylation assay; assay type: biochemical; details: up to 1 mM acetyl-CoA
WT SaPC [4] = biological target: T3, WT SaPC (Staphylococcus aureus, UniProt A0A0H3JRU9); assay: Pyruvate carboxylation assay; assay type: biochemical; details: for increase of apparent Ka in the presence of L-aspartate: 20 mM L-aspartate vs none; for ratio (Ka CoA / Ka acetyl-CoA): discrimination of acetyl-CoA over CoA
R21A SaPC [5] = biological target: T4, R21A SaPC (Staphylococcus aureus, UniProt A0A0H3JRU9, R21A); assay: ADP phosphorylation assay; assay type: biochemical; details: up to 1 mM acetyl-CoA
SaPC = details: cited from earlier work
WT SaPC [6] = biological target: T3, WT SaPC; assay: ADP phosphorylation assay; assay type: biochemical
K411A SaPC = K411A SaPC (Staphylococcus aureus, UniProt A0A0H3JRU9, K411A); assay: Pyruvate carboxylation assay; assay type: biochemical; details: K411A SaPC
K46A SaPC [7] = biological target: T1, K46A SaPC; assay: ADP phosphorylation assay; assay type: biochemical; details: up to 1 mM acetyl-CoA
R21A SaPC [8] = biological target: T4, R21A SaPC; assay: Pyruvate carboxylation assay; assay type: biochemical; details: R21A SaPC; for ratio (Ka CoA / Ka acetyl-CoA): discrimination of acetyl-CoA over CoA
[9] = biological target: ΔBCΔBCCP SaPC (Staphylococcus aureus (strain Mu50 / ATCC 700699)); assay: SEC
E418A SaPC [10] = biological target: T2, E418A SaPC; assay: Pyruvate carboxylation inhibition assay with CT domain inhibitors; assay type: biochemical; details: for change of inhibition in the presence of acetyl-CoA: 500 μM acetyl-CoA
WT SaPC [11] = biological target: T3, WT SaPC; assay: Pyruvate carboxylation inhibition assay with CT domain inhibitors; assay type: biochemical; details: SaPC; CT domain inhibitors
In short: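 WT SaPC (5 μg/mL) was pre-incubated with inhibitor and acetyl-CoA, and the reaction was started with 10× substrate mix (final 25 mM NaHCO3, 2.5 mM ATP, 12 mM pyruvate). MDH-coupled (10 U/mL MDH, 0.12 mM NADH); change in A340 monitored. Inhibitor 0–1 mM or 0–50 mM by compound. MDH-only controls. Triplicate; SD of three trials.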

SEC = biological target: the molecule itself; assay: SEC
[12] = Acyl-CoA + 20 mM L-aspartate, Table 1
[13] = Acyl-CoA alone, Table 1, fit to Equation 1 (3′5′ diphosphoadenosine: Equation 2)
[14] = up to 100 mM, nonspecific inhibition above 100 mM

CC(=O)SCCNC(=O)CCNC(=O)[C@H](O)C(C)(C)CO [acetylpantetheine]
binding and activation of PC (PC; lacks the nucleotidyl portion): binds to but does not activate PC

CC(=O)SCCNC(=O)CCNC(=O)[C@H](O)C(C)(C)COP(=O)(O)OP(=O)(O)OC[C@H]1O[C@@H](n2cnc3c(N)ncnc32)[C@H](O)[C@@H]1OP(=O)(O)O [Acetyl-CoA]
Ka (apparent activation constant) (K46A SaPC [1]): 340 ± 30 µM | ratio (Ka CoA / Ka acetyl-CoA) (K46A SaPC [1]): 4 | ratio (Ka CoA / Ka acetyl-CoA) (K46A SaPC [1]; listed as acetyl-CoA): 4 – 5 | activation of pyruvate carboxylation (E418A SaPC [2]; up to 4 mM acetyl-CoA and 30 mM CoA): unresponsive to activation | activation of ADP phosphorylation (E418A SaPC [3]): unable to be activated | Ka (apparent activation constant) (WT SaPC [4]; [12]): 4.1 ± 0.3 µM | h (Hill coefficient) (WT SaPC [4]; [12]): 3.3 ± 0.6 | h (Hill coefficient) (WT SaPC [4]; Acyl-CoA alone, Table 1): 1.5 ± 0.1 | Ka (apparent activation constant) (WT SaPC [4]; [13]): 1.5 ± 0.1 µM | increase of apparent Ka in the presence of L-aspartate (WT SaPC [4]; WT SaPC): ~ 4 fold | Ka (apparent activation constant) (WT SaPC [4]; WT SaPC, Table 2 series): 1.5 ± 0.1 µM | ratio (Ka CoA / Ka acetyl-CoA) (WT SaPC [4]; WT SaPC): 33 | ratio (Ka CoA / Ka acetyl-CoA) (WT SaPC [4]; WT SaPC, listed as acetyl-CoA): ~ 30 | activation of ADP phosphorylation (R21A SaPC [5]): unable to be activated | greater affinity than CoA (SaPC): ~ 100 fold | increase of binding affinity by the acetyl moiety (SaPC): ~ 80 fold | increase of kcat in the presence of activator (SaPC): 5-10 fold | increase of kcat in the presence of activator (PC; depends on the organism): up to 35 fold | Ka (apparent activation constant) (WT SaPC [6]; WT SaPC, ADP phosphorylation by carbamoyl phosphate): 15 ± 6 µM | concentration giving slight inhibition of ADP phosphorylation (WT SaPC [6]; in all cases, including WT (Figure S4)): greater than 4 mM | Ka (apparent activation constant) (K411A SaPC): 5.8 ± 0.2 µM | ratio (Ka CoA / Ka acetyl-CoA) (K411A SaPC; discrimination of acetyl-CoA over CoA): 17 | activation of ADP phosphorylation (K46A SaPC [7]): unable to be activated | Ka (apparent activation constant) (R21A SaPC [8]): 340 ± 50 µM | ratio (Ka CoA / Ka acetyl-CoA) (R21A SaPC [8]): 5 | ratio (Ka CoA / Ka acetyl-CoA) (R21A SaPC [8]; listed as acetyl-CoA): 4 – 5

ΔBCΔBCCP SaPC (domain or fragment)
stoichiometry N [9]: 2

N[C@@H](CCC(=O)O)C(=O)O [L-glutamate]
concentration at which pyruvate carboxylation is inhibited (WT SaPC [4]; WT SaPC, nonspecific effect (Figure S5)): exceeding 100 mM

CC(=O)NCCNC(=O)CCNC(=O)[C@H](O)C(C)(C)COP(=O)(O)OP(=O)(O)OC[C@H]1O[C@@H](n2cnc3c(N)ncnc32)[C@H](O)[C@@H]1OP(=O)(O)O [Acetyl-aza(dethia)-CoA, acetyl-aza(dethia)-CoA]
h (Hill coefficient) (WT SaPC [4]; Acyl-CoA alone, Table 1): 1.3 ± 0.4 | Ka (apparent activation constant) (WT SaPC [4]; [13]): 2500 ± 1000 µM

CC(=O)OCCNC(=O)CCNC(=O)[C@H](O)C(C)(C)COP(=O)(O)OP(=O)(O)OC[C@H]1O[C@@H](n2cnc3c(N)ncnc32)[C@H](O)[C@@H]1OP(=O)(O)O [Acetyl-oxa(dethia)-CoA, acetyl-oxa(dethia)-CoA]
Ka (apparent activation constant) (WT SaPC [4]; [12]): 270 ± 20 µM | h (Hill coefficient) (WT SaPC [4]; [12]): 3.3 ± 0.7 | h (Hill coefficient) (WT SaPC [4]; Acyl-CoA alone, Table 1): 1.5 ± 0.3 | Ka (apparent activation constant) (WT SaPC [4]; [13]): 73 ± 11 µM | increase of apparent Ka in the presence of L-aspartate (WT SaPC [4]; WT SaPC): ~ 4 fold

CC(=O)CCCNC(=O)CCNC(=O)[C@H](O)C(C)(C)COP(=O)(O)OP(=O)(O)OC[C@H]1O[C@@H](n2cnc3c(N)ncnc32)[C@H](O)[C@@H]1OP(=O)(O)O [Acetyl-carba(dethia)-CoA, acetyl-carba(dethia)-CoA]
Ka (apparent activation constant) (WT SaPC [4]; [12]): 190 ± 10 µM | h (Hill coefficient) (WT SaPC [4]; [12]): 3.1 ± 0.6 | h (Hill coefficient) (WT SaPC [4]; Acyl-CoA alone, Table 1): 1.5 ± 0.2 | Ka (apparent activation constant) (WT SaPC [4]; [13]): 53 ± 4 µM | increase of apparent Ka in the presence of L-aspartate (WT SaPC [4]; WT SaPC): ~ 4 fold

O=C(O)C(O)=Cc1ccc2ccccc2n1 [2-hydroxy-3-(quinoline-2-yl)propenoic acid]
inhibition of pyruvate carboxylation (E418A SaPC [10]): inhibited | change of inhibition in the presence of acetyl-CoA (E418A SaPC [10]): unchanged | change of potency in the presence of acetyl-CoA (WT SaPC [11]): significantly reduced potency

N[C@@H](CC(=O)O)C(=O)O [L-aspartate]
inhibition of pyruvate carboxylation (K46A SaPC [1]; [14]): not inhibited | inhibition of pyruvate carboxylation (E418A SaPC [2]; [14]): not inhibited | decrease of kcat in the presence of inhibitor (SaPC): 2-5 fold | inhibition of pyruvate carboxylation (R21A SaPC [8]; [14]): not inhibited

O=C(O)C(=O)Cc1ccccc1 [phenylpyruvate]
inhibition of pyruvate carboxylation (E418A SaPC [10]): inhibited | change of inhibition in the presence of acetyl-CoA (E418A SaPC [10]): unchanged | change of potency in the presence of acetyl-CoA (WT SaPC [11]): significantly reduced potency

Nc1ncnc2c1ncn2[C@@H]1O[C@H](COP(=O)(O)O)[C@@H](OP(=O)(O)O)[C@H]1O [3′5′ diphosphoadenosine, 3’5’-diphosphoadenosine]
h (Hill coefficient) (WT SaPC [4]; Acyl-CoA alone, Table 1): 1.6 ± 0.7 | Ka (apparent activation constant) (WT SaPC [4]; [13]): 5900 ± 3100 µM | concentration range in which SaPC is activated (WT SaPC [4]; WT SaPC (Figure S2)): up to 7 mM | concentration at which inhibitory (WT SaPC [4]; WT SaPC (Figure S2), attributed to competition with ATP in BC domain): greater than 7 mM | estimated apparent Ka (WT SaPC [4]; WT SaPC, fit to Equation 2, Ki fixed at 5 mM): ~ 5.9 mM

B1: Staphylococcus aureus pyruvate carboxylase, wild type (enzyme)
chain: MKQIKKLLVANRGEIAIRIFRAAAELDISTVAIYSNEDKSSLHRYKADESYLVGSDLGPAESYLNIERIIDVAKQANVDAIHPGYGFLSENEQFARRCAEEGIKFIGPHLEHLDMFGDKVKARTTAIKADLPVIPGTDGPIKSYELAKEFAEEAGFPLMIKATSGGGGKGMRIVREESELEDAFHRAKSEAEKSFGNSEVYIERYIDNPKHIEVQVIGDEHGNIVHLFERDCSVQRRHQKVVEVAPSVGLSPTLRQRICDAAIQLMENIKYVNAGTVEFLVSGDEFFFIEVNPRVQVEHTITEMVTGIDIVKTQILVAAGADLFGEEINMPQQKDITTLGYAIQCRITTEDPLNDFMPDTGTIIAYRSSGGFGVRLDAGDGFQGAEISPYYDSLLVKLSTHAISFKQAEEKMVRSLREMRIRGVKTNIPFLINVMKNKKFTSGDYTTKFIEETPELFDIQPSLDRGTKTLEYIGNVTINGFPNVEKRPKPDYELASIPTVSSSKIASFSGTKQLLDEVGPKGVAEWVKKQDDVLLTDTTFRDAHQSLLATRVRTKDMINIASKTADVFKDGFSLEMWGGATFDVAYNFLKENPWERLERLRKAIPNVLFQMLLRASNAVGYKNYPDNVIHKFVQESAKAGIDVFRIFDSLNWVDQMKVANEAVQEAGKISEGTICYTGDILNPERSNIYTLEYYVKLAKELEREGFHILAIKDMAGLLKPKAAYELIGELKSAVDLPIHLHTHDTSGNGLLTYKQAIDAGVDIIDTAVASMSGLTSQPSANSLYYALNGFPRHLRTDIEGMESLSHYWSTVRTYYSDFESDIKSPNTEIYQHEMPGGQYSNLSQQAKSLGLGERFDEVKDMYRRVNFLFGDIVKVTPSSKVVGDMALYMVQNDLDEQSVITDGYKLDFPESVVSFFKGEIGQPVNGFNKDLQAVILKGQEALTARPGEYLEPVDFEKVRELLEEEQQGPVTEQDIISYVLYPKVYEQYIQTRNQYGNLSLLDTPTFFFGMRNGETVEIEIDKGKRLIIKLETISEPDENGNRTIYYAMNGQARRIYIKDENVHTNANVKPKADKSNPSHIGAQMPGSVTEVKVSVGETVKANQPLLITEAMKMETTIQAPFDGVIKQVTVNNGDTIATGDLLIEIEKATD
modifications: biotin, covalently tethered to the BCCP domain (co-expressed with BirA to ensure complete biotinylation; residue not stated)
stoichiometry N (SEC): 4

B2: R21A SaPC (enzyme)
chain: B1 chain with R21A
modifications: biotin, covalently tethered to the BCCP domain (co-expressed with BirA to ensure complete biotinylation; residue not stated)
stoichiometry N (SEC): 4

B3: K46A SaPC (enzyme)
chain: B1 chain with K46A
modifications: biotin, covalently tethered to the BCCP domain (co-expressed with BirA to ensure complete biotinylation; residue not stated)
stoichiometry N (SEC): 4

B4: E418A SaPC (enzyme)
chain: B1 chain with E418A
modifications: biotin, covalently tethered to the BCCP domain (co-expressed with BirA to ensure complete biotinylation; residue not stated)
stoichiometry N (SEC): 4
